MrgX1 ag – human MrgX1 receptor agonism, primary screen. Q96LB2. MrgX1-HEK293 cells, Fluo-4 calcium fluorescence, agonist mode; active compounds read high. B-score at 10 µM. actives 0.44% (n = 310,000). AID 588627;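 active = calcium response B-score plate-corrected fluorescence ratio at least 3 library SD, with starting fluorescence B-score inside 5 SD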
Target sequence (Q96LB2 whole entry, looked up): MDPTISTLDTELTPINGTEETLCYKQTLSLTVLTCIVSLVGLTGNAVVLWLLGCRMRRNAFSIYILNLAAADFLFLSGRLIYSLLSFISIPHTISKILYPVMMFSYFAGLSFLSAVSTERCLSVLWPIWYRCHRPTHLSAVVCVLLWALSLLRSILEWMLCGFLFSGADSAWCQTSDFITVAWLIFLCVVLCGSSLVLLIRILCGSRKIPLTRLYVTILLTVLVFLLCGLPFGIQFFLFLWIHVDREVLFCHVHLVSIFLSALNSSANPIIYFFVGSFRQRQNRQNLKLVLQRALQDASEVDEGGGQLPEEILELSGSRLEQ
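Assay system: MrgX1-expressing HEK293 cells / Amount: fifteen thousand cells per well / Doses: test compound in the initial addition of three / Timing: cells plated overnight, dye loaded 0.5 h 37 °C, 0.5 h room temperature / Technique: kinetic calcium dye fluorescence, Fluo-4 NW / Control set: positive and negative controls per plate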
RGS4 pot – RGS4 potentiation or activation | HEK293 M3R/inducible RGS4, carbachol calcium flux Fluo4; active compounds read low | B-score at 10 µM | actives 0.92% (n = 310,000) | AID 463111;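 active = B-score of the integrated calcium signal more than 4 SD below the library mean, with starting fluorescence not abnormally high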;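 also: negative B-score means reduced calcium response which marks RGS4 activation or potentiation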
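Material: M3R-expressing HEK293 line, RGS4 induced by doxycycline | Schedule: Overnight RGS4 induction, 30 min dye load 37 °C, 20 min compound RT | Measured by: Fluo4 fluorescence kinetic imaging of calcium | Read-out: Integrated calcium ratio converted to B score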
RGS4 inh – human RGS4 inhibition. P49798. HEK293 M3R/RGS4 inducible, Fluo-4 calcium flux; active compounds read high; triggered by carbachol at its EC20. B-score at 10 µM. actives 0.45% (n = 310,000);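 active = B-score, a plate-corrected calcium signal, over three deviations above library mean, with baseline fluorescence within five deviations of library mean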;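 also: RGS4 expression induced by doxycycline in cells with stable M3 receptor; B-score is computed from the integrated fluorescence ratio over baseline after carbachol; higher B-score means a larger calcium signal and so more RGS4 inhibition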
Target sequence (P49798 whole entry, looked up): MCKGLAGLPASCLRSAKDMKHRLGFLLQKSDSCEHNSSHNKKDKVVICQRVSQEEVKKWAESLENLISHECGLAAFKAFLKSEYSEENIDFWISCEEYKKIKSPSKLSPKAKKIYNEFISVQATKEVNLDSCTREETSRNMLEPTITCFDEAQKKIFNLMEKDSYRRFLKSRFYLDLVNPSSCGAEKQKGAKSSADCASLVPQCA
MrgX1 PAM – allosterically activates human MrgX1 receptor signaling; MrgX1-HEK293, Fluo-4 calcium flux, FDSS; active compounds read high; B-score at 10 µM; actives 0.63% (n = 310,000); AID 588675;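 active = plate-corrected calcium response at least 3 library SD above typical, normal starting fluorescence, not activating the receptor alone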;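 also: compound read alongside a low EC10 to EC30 dose of BAM8-22 agonist; peak minus trough fluorescence over baseline measured at the second addition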
MrgX1 antagonist – human MrgX1 receptor antagonism, primary screen; Q96LB2; MRGX1-HEK293 calcium flux, Fluo-4, BAM8-22 antagonism; active compounds read low; B-score at 10 µM; actives 1.3% (n = 310,000);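 active = calcium-response B-score plate-corrected more than 3 library SD below zero, starting fluorescence within 5 deviations, no agonist response on first addition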;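 also: peak minus trough fluorescence over baseline after final BAM8-22 challenge near maximal dose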
* marks the source's active call; other numbers are inactive results. Compounds with a hit are over-represented: about 3.5% of the library has one in this group of screens.

What do the screens show for `Nc1ncn(C2O[C@H](CO)[C@@H](O)[C@H]2O)c(=O)n1` (some centres undefined)?
MrgX1 ag: inactive; MrgX1 PAM: inactive; MrgX1 antagonist: inactive

Results for O=C1NC(c2ccco2)Nc2sc3c(c21)CCN(Cc1ccccc1)C3 (centres undefined) ?
MrgX1 ag: 30*; MrgX1 PAM: inactive; MrgX1 antagonist: inactive

How did CC(C)c1ccc(OCC(=O)N2CCN(C(=O)c3ccco3)CC2)cc1 do in these assays?
MrgX1 ag: inactive; RGS4 pot: inactive; RGS4 inh: inactive; MrgX1 PAM: inactive; MrgX1 antagonist: inactive

Results for O=C(c1cc(-c2ccccc2Cl)nc2ccccc12)N1CCN(c2ccccc2O)CC1 ?
MrgX1 ag: inactive; RGS4 pot: -7.6*; RGS4 inh: inactive; MrgX1 PAM: inactive; MrgX1 antagonist: inactive

Results for O=C(OCn1ncc(Br)c(Br)c1=O)c1c(F)cccc1F ?
MrgX1 ag: inactive; RGS4 pot: inactive; RGS4 inh: 5.4*; MrgX1 PAM: inactive; MrgX1 antagonist: inactive

Results for Cc1c(Cl)c([N+](=O)[O-])nn1CCCC(=O)Nc1c(C)n(C)n(-c2ccccc2)c1=O ?
MrgX1 ag: inactive; RGS4 pot: -7.3*; RGS4 inh: inactive; MrgX1 PAM: inactive; MrgX1 antagonist: inactive

What do the screens show for `COc1ccc(C2C=C(C)Nc3ncnn32)cc1` (centres undefined)?
MrgX1 ag: inactive; RGS4 pot: inactive; RGS4 inh: inactive; MrgX1 PAM: inactive; MrgX1 antagonist: inactive

What do the screens show for `O=C(O)/C=C/C(=O)NCc1ccccn1`?
MrgX1 ag: inactive; RGS4 pot: inactive; RGS4 inh: inactive; MrgX1 PAM: inactive; MrgX1 antagonist: -6.7*

What do the screens show for `O=C(c1nc2ccccc2s1)N1CCN(c2ccccn2)CC1`?
MrgX1 ag: inactive; MrgX1 PAM: inactive; MrgX1 antagonist: inactive

What do the screens show for `CCC(=O)NC(=S)NNC(=O)c1ccc([N+](=O)[O-])cc1`?
MrgX1 ag: inactive; RGS4 pot: inactive; RGS4 inh: inactive; MrgX1 PAM: inactive; MrgX1 antagonist: inactive

What do the screens show for `Cc1sc(NC(=O)CSc2nnc(C)c(=O)[nH]2)c(C#N)c1C`?
MrgX1 ag: inactive; RGS4 pot: inactive; RGS4 inh: inactive; MrgX1 PAM: inactive; MrgX1 antagonist: inactive

Results for Cc1ccc(/C=C(\C#N)C(=O)Nc2cccc(C)n2)cc1 ?
MrgX1 ag: inactive; RGS4 pot: inactive; RGS4 inh: inactive; MrgX1 PAM: inactive; MrgX1 antagonist: inactive

How did O=C(Nc1ccc(S(=O)(=O)Nc2ncccn2)cc1)c1ccc(Cl)c([N+](=O)[O-])c1 do in these assays?
MrgX1 ag: inactive; RGS4 pot: inactive; RGS4 inh: inactive; MrgX1 PAM: inactive; MrgX1 antagonist: inactive

How did CCn1c(=S)sc2c(=O)n(CC(=O)Nc3ccc(C(C)=O)cc3)c(C)nc21 do in these assays?
MrgX1 ag: inactive; RGS4 pot: inactive; RGS4 inh: inactive; MrgX1 PAM: inactive; MrgX1 antagonist: inactive

Results for COc1ccccc1N1CCN(C(=O)c2cc3c(C)nc4ccccc4c3o2)CC1 ?
MrgX1 ag: inactive; RGS4 pot: -7.4*; RGS4 inh: inactive; MrgX1 PAM: inactive; MrgX1 antagonist: inactive

Results for CCc1nnc(NC(=O)c2cc([N+](=O)[O-])ccc2N2CCOCC2)s1 ?
MrgX1 ag: inactive; RGS4 pot: inactive; RGS4 inh: inactive; MrgX1 PAM: inactive; MrgX1 antagonist: -6.3*

Results for CCOc1ncccc1C(=O)Nc1cccc(C(=O)Nc2cccc(S(=O)(=O)CCO)c2)c1 ?
MrgX1 ag: inactive; RGS4 pot: inactive; RGS4 inh: inactive; MrgX1 PAM: inactive; MrgX1 antagonist: -5.3*

How did N#Cc1c(N)nc2c(c1-c1ccccc1)CCCC2 do in these assays?
MrgX1 ag: inactive; RGS4 pot: inactive; RGS4 inh: inactive; MrgX1 PAM: inactive; MrgX1 antagonist: inactive

What do the screens show for `CC[C@H](C)[C@@H]1NC(=O)c2cc([N+](=O)[O-])cc(I)c2SC[C@@H](C(N)=O)NC(=O)[C@H](CCCCN)NC1=O`?
MrgX1 ag: inactive; MrgX1 PAM: inactive; MrgX1 antagonist: -6.6*

Results for CC(/C=N/NC(=O)Cc1cccn1C)=C\c1ccccc1 ?
MrgX1 ag: inactive; RGS4 pot: inactive; RGS4 inh: inactive; MrgX1 PAM: 12*; MrgX1 antagonist: inactive

Results for CC(C)Oc1ccc(OCCn2c(S(=O)(=O)O)nc3c(N)ncnc32)cc1 ?
MrgX1 ag: inactive; RGS4 pot: inactive; RGS4 inh: inactive; MrgX1 PAM: inactive; MrgX1 antagonist: inactive

How did COc1ccccc1NC(=O)C(C)OC(=O)CCC1CCCCC1 (centres undefined) do in these assays?
MrgX1 ag: inactive; RGS4 pot: inactive; RGS4 inh: inactive; MrgX1 PAM: inactive; MrgX1 antagonist: inactive

How did Cc1cc(C)c(C)c(S(=O)(=O)N2CCC(C(=O)OCC(=O)N3c4ccccc4NC(=O)C3(C)C)CC2)c1C do in these assays?
MrgX1 ag: inactive; RGS4 pot: -7*; RGS4 inh: inactive; MrgX1 PAM: inactive; MrgX1 antagonist: inactive

Results for O=C(Oc1ccc(-c2cnc3ccccc3n2)cc1)c1cc([N+](=O)[O-])ccc1Cl ?
MrgX1 ag: inactive; RGS4 pot: inactive; RGS4 inh: inactive; MrgX1 PAM: inactive; MrgX1 antagonist: -4.9*

How did CCOc1ccc(S(=O)(=O)Nc2ccc(C(=O)NCC3(N4CCCCC4)CCCCC3)cc2)cc1 do in these assays?
MrgX1 ag: inactive; RGS4 pot: inactive; RGS4 inh: inactive; MrgX1 PAM: inactive; MrgX1 antagonist: -9.8*

What do the screens show for `CC(C)(CO)NCC(O)COc1ccc2c(c1)CCC2` (centres undefined)?
MrgX1 ag: inactive; RGS4 pot: inactive; RGS4 inh: inactive; MrgX1 PAM: inactive; MrgX1 antagonist: inactive

Results for CN(C)c1ccc(/C=C/c2nc3ccccc3s2)cc1 ?
MrgX1 ag: inactive; RGS4 pot: -7.5*; RGS4 inh: inactive; MrgX1 PAM: inactive; MrgX1 antagonist: -6.3*

How did COC(=O)C(c1cc(OC)c(O)c(OC)c1)(N1CCNC(C)C1)C(F)(F)F (centres undefined) do in these assays?
MrgX1 ag: inactive; RGS4 pot: inactive; RGS4 inh: inactive; MrgX1 PAM: inactive; MrgX1 antagonist: inactive

Results for Cc1ccc(C(=O)Sc2cccccc2=O)cc1 ?
MrgX1 ag: 49*; RGS4 pot: inactive; RGS4 inh: inactive; MrgX1 PAM: inactive; MrgX1 antagonist: inactive

Assay outcomes deposited in PubChem BioAssay by Johns Hopkins Ion Channel Center.
